Source: PubChem
Insulin prom act = TRM-6 insulin promoter activation; activation, % at 2 µM; TRM-6 cells, insulin promoter eGFP reporter, imaging; plate-scaled: unstimulated 0, stimulated control 100; 130,000 compounds, 0.81% hits;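 active means activation at 2 µM above a set limit, confirmed on inspection of the cell images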;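 further: share of cells whose green reporter signal exceeds an intensity cutoff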
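System: human fetal islet-derived TRM-6 cells with tamoxifen-inducible insulin promoter–eGFP reporter; input: seeding density of 1,000 cells per well; buffer or medium: Low-glucose (5.5 mM) medium with tamoxifen; incubation: compound exposure 48 h, 37 °C; measured by: high-content imaging of fixed cells with Hoechst nuclear stain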
Active calls of the source: *; [ ] = dose if it differs, or a comment. Shown is part of a subset that was picked to be rich in hits.

For CC1SCC(=O)N(CC(=O)Nc2ccc3c(c2)OCCO3)C1=O (centres undefined) the results were Insulin prom act 6.
CNC(=O)C1C(=S)NC(N)=C(C#N)C1c1ccccc1 (centres undefined) was read as Insulin prom act -2.
O=C(c1nc2ccccn2c1CN1CCCC(c2nc3ccccc3o2)C1)N1CCCC1 (centres undefined) was read as Insulin prom act 5.
`CCOc1ccc([N+](=O)[O-])c(N)c1` gave Insulin prom act -3.
For N#CC1=C(N)C(C#N)(C#N)C(c2cccnc2)C2CN(C(=O)OCc3ccccc3)CC=C12 (centres undefined) the results were Insulin prom act 115.
For CCCS(=O)(=O)c1ccc(COC(=O)c2ccc(NC(C)=O)cc2)cc1 the results were Insulin prom act 0.
CN(C(=S)NC(=O)c1ccccc1Br)C1CCCCC1 was read as Insulin prom act 223*.
For CSC1=NCCN1C(=O)Cc1ccc(-c2ccccc2)cc1 the results were Insulin prom act 10.
CN1C(=O)c2ccc(NC(=O)CCS(=O)(=O)c3ccccc3)cc2C1=O was read as Insulin prom act 8.
`O=C(Oc1ccccc1)c1c(Cl)cccc1P(=O)(O)O` gave Insulin prom act -9.
CCN(CC)c1ccc(C=C2C(=O)OC(c3ccccc3)OC2=O)cc1 (centres undefined) was read as Insulin prom act 312*.
Cc1ccc(N/C=C(/C#N)c2ccsc2)cc1C was read as Insulin prom act 7.
`CN(C)S(=O)(=O)c1ccc(C(=O)Nc2ccccc2F)cc1` gave Insulin prom act 7.
Screening Cc1c(N(C(=O)CNC(=O)c2ccccc2)C2(C(=O)NC3CCCCC3)CCCCC2)c(=O)n(-c2ccccc2)n1C returned Insulin prom act 147.
`Cc1cc(NC(=O)Cc2cccs2)nn1CC(=O)NCc1ccco1` gave Insulin prom act 169.
Screening COc1ccc(-c2nnn(CC(=O)N(CC(=O)NCCC(C)C)c3ccccc3)n2)cc1OC returned Insulin prom act 0.
For CCc1c(C)c(C#N)c2nc3ccccc3n2c1NCC1CCCO1 (centres undefined) the results were Insulin prom act 79*.
Screening NS(=O)(=O)c1ccc(NC(=S)N2CCN(c3ccccc3Cl)CC2)cc1 returned Insulin prom act -5.
Cc1ccc(N(C(=O)Cn2nnc(-c3ccccc3)n2)C(C(=O)NC2CCCCC2)c2ccccn2)cc1C (centres undefined) was read as Insulin prom act 344*.
`Cn1c(SCC(=O)N2CCCC2=O)nnc1-c1ccccc1F` gave Insulin prom act -9.
`COC(=O)C1CC(c2ccc(Cl)cc2)=NO1` (centres undefined) gave Insulin prom act 0.
COc1cccc2c1C(=O)c1c(O)c3c(c(O)c1C2=O)C[C@@](O)(C(=O)CO)C[C@@H]3O[C@H]1C[C@H](N)[C@H](O)[C@H](C)O1 was read as Insulin prom act 354*.
CC(C)C(c1nnnn1Cc1ccc(F)cc1)N1CCN(Cc2ccc3c(c2)OCO3)CC1 (centres undefined) was read as Insulin prom act 121*.
Screening CN=C(Nc1ccc(Cl)cc1)c1ccc(C(F)(F)F)cc1 returned Insulin prom act -7.
For COc1ccc(NC(=O)CC2C(=O)N(C)C(=S)N2CCc2ccccc2)cc1 (centres undefined) the results were Insulin prom act -7.
For COc1ccc(NC(=O)C2=C(C)Nc3ncnn3C2c2ccccc2C(F)(F)F)c(OC)c1 (centres undefined) the results were Insulin prom act 403*.
O=C(CSc1n[nH]c(-c2ccc(S(=O)(=O)N3CCCCC3)cc2)n1)Nc1nccs1 was read as Insulin prom act -71.
Screening COc1ccc(C(=O)Nc2cc(C(C)=O)c(/C=C/N(C)C)oc2=O)cc1 returned Insulin prom act -3.
CC(C)CC(=O)CN1C(=O)C2(OCCO2)c2ccccc21 was read as Insulin prom act 0.
For CCn1c(Cc2ccc(OC)cc2)nnc1SCC(=O)Nc1cccc(C(=O)OC)c1 the results were Insulin prom act 443*.
Screening O=C(Cn1ncc(Cl)c(Cl)c1=O)c1ccc(Cl)cc1 returned Insulin prom act 8.
For C=CCn1c(CCNC(=O)c2cccs2)nnc1SCC(=O)c1ccc(Br)cc1 the results were Insulin prom act -7.
`CCOC(=O)N1CCC(Nc2nc3ccccc3nc2NS(=O)(=O)c2ccc(Cl)cc2)CC1` gave Insulin prom act 7.
`CCOC(=O)c1cc2sccc2n1CC(=O)C(C)(C)C` gave Insulin prom act 213*.
N#CC1=C(S)N(c2ccccc2)C2(CCCCC2)NC1=O was read as Insulin prom act 8.
`Cc1ccc2nc(C(=O)N3CCc4c([nH]c5ccccc45)C3c3ccccn3)cn2c1` (centres undefined) gave Insulin prom act 7.
`CCn1c(SCC(=O)NCc2ccccc2)nnc1-c1cccnc1` gave Insulin prom act 0.
Cc1[nH]n(-c2ccccc2)c(=O)c1/C=N/N1C(=O)c2ccc3c4c(ccc(c24)C1=O)CC3 was read as Insulin prom act -9.
Screening c1ccc2c(CSCCc3ccncc3)cccc2c1 returned Insulin prom act -5.
`COCCn1c(-c2ccc(-c3ccc([N+](=O)[O-])cc3Br)o2)nc2c1c(=O)[nH]c(=O)n2CC(C)C` gave Insulin prom act 114.
